In ChEMBL document CHEMBL4840308, “Design and synthesis of Mannich base-type derivatives containing imidazole and benzimidazole as lead compounds for drug discovery in Chagas Disease” (Eur J Med Chem, 2021):
Active and inactive are the calls of the source. No cut-off for these calls is given here.

Experiments:
[1] = tested on: Trypanosoma cruzi; assay: Antiprotozoal activity against Trypanosoma cruzi epimastigotes assessed as inhibition of parasite growth incubated for 72 hrs followed by alamar blue addition further incubated for 24 hrs; format: functional, organism-based
How it was run: (§1)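 CL-Luc:Neon epimastigotes, 2.5 x 10^5/well in RPMI-1640, exposed 72 h at 27 C to 8-point 2:1 serial dilutions (DMSO <0.5% final); Alamar Blue […] added, 24 h further, read at 540 nm; IC50 interpolated from sigmoidal variable-slope fit; triplicates, three independent experiments.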

[2] = Cytotoxicity against golden hamster BSR cells assessed as reduction in cell viability incubated for 72 hrs followed by alamar blue addition further incubated for 6 hrs; format: cell-based; details: Mesocricetus auratus
How it was run: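 BSR (BHK-21 subclone) cells, 5 x 10^4/well in DMEM with 5% FBS, adhered 6 h at 37 C, 5% CO2, then given 8-point 2:1 drug dilutions for 72 h; Alamar Blue added for 6 h, absorbance 540 nm; IC50 from sigmoidal variable-slope fit; triplicates, three independent experiments.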

[3] = Selectivity index, ratio of IC50 for cytotoxicity against golden hamster BSR cells to IC50 for antiprotozoal activity against Trypanosoma cruzi epimastigotes; format: toxicity, cell-based; details: read-out: Selectivity Index
How it was run: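 Selectivity index as ratio of BSR cell IC50 to epimastigote IC50, both from 72 h Alamar Blue assays.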

[4] = tested on: Trypanosoma cruzi; assay: Antitrypanosomal activity against Trypanosoma cruzi amastigotes infected in BSR cells assessed as inhibition of replication of intracellular amastigotes incubated for 72 hrs by fluorescence based analysis; format: functional, organism-based
How it was run: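 BSR cells (5 x 10^4/well) attached 6 h, infected overnight with CL-Luc:Neon tissue-culture trypomastigotes at MOI 10, washed 3x PBS, then drug in DMEM with 1% FBS for 72 h; fixed in 4% paraformaldehyde 30 min, fluorescence read ex 488/em 525 nm; IC50 by curve interpolation; triplicates, three experiments.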

[5] = tested on: Trypanosoma cruzi; assay: Antitrypanosomal activity against Trypanosoma cruzi trypomastigotes assessed as inhibition of cellular invasion incubated for 6 hrs in high-glucose DMEM medium followed by compound washout further infected in BSR cells measured after 72 hrs by fluorescence based analysis; format: functional, organism-based
How it was run: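 Tissue-culture trypomastigotes exposed to drug dilutions 6 h at 37 C in high-glucose DMEM with 10% FBS, washed 3x PBS, used to infect BSR cells overnight; non-internalised parasites washed off, 1% FBS medium, infection run 72 h further; amastigote fluorescence (ex 488/em 525 nm) read; IC50 for invasion reduction by curve interpolation.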

[6] = Selectivity index, ratio of cytotoxicity against golden hamster BSR cells to IC50 for antitrypanosomal activity against Trypanosoma cruzi amastigotes infected in BSR cells; format: toxicity, cell-based; details: read-out: Selectivity Index
How it was run: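 Selectivity index as ratio of BSR cell IC50 to intracellular amastigote IC50 (72 h fluorescence read-out).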

[7] = Selectivity index, ratio of cytotoxicity against golden hamster BSR cells to IC50 for antitrypanosomal activity against Trypanosoma cruzi trypomastigotes; format: toxicity, cell-based; details: read-out: Selectivity Index
How it was run: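 Selectivity index as ratio of BSR cell IC50 to trypomastigote invasion IC50 (6 h pre-exposure, fluorescence read-out).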

[8] = tested on: Trypanosoma cruzi; assay: Trypanocidal activity against Trypanosoma cruzi CL-Luc-Neon amastigotes infected in BSR cells assessed as inhibition of parasite growth at 10 times IC50 incubated for 20 days measured after 10 days of compound wash out by epifluorescence microscopy analysis; format: functional, organism-based; details: time 20.0 day
How it was run: (§2)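 BSR cells on 8-well slides or 24-well plates infected with CL-Luc:Neon trypomastigotes as in the amastigote assay, then exposed to 10 or 20 x IC50 for 10 or 20 days, compound renewed every 4 days; after removal, followed up to 30 days by light and fluorescence microscopy at 37 C, 5% CO2; three wells per treatment, 30 captures per timepoint; relapse day recorded.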

[9] = tested on: Trypanosoma cruzi; assay: Trypanocidal activity against Trypanosoma cruzi CL-Luc-Neon amastigotes infected in BSR cells assessed as inhibition of parasite growth at 10 times IC50 incubated for 10 days measured after 10 days of compound wash out by epifluorescence microscopy analysis; format: functional, organism-based; details: time 10.0 day; how it was run: as §2
[10] = Genotoxicity in human TK6 cells assessed as decrease in cell proliferation at 20 uM incubated for 3 hrs by comet assay; format: cell-based; details: tk6, 3 h
How it was run: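 TK-6 human lymphoblastoid cells (6 x 10^5 in 1 mL culture medium) exposed 3 h, washed three times, then grown 48 h in fresh medium at 37 C, 5% CO2 with agitation, and counted at 24 h (to adjust density) and at 48 h. Relative suspension growth is total suspension growth (48 h count / pre-treatment count) as % of untreated control. Triplicates, three independent experiments.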

[11] = tested on: Trypanosoma cruzi; assay: Antiprotozoal activity against Trypanosoma cruzi epimastigotes assessed as decrease in parasitemia by measuring change in fluorescence intensity at >2.5 uM measured after 3 days by flourescence based analysis; format: functional, organism-based; details: dose microM >2.5, time 3.0 day
[12] = tested on: Trypanosoma cruzi; assay: Trypanocidal activity against Trypanosoma cruzi CL-Luc-Neon amastigotes infected in BSR cells assessed as inhibition of parasite growth at 20 times IC50 incubated for 20 days measured after 10 days of compound wash out by epifluorescence microscopy analysis; format: functional, organism-based; details: time 20.0 day; how it was run: as §2
[13] = tested on: Trypanosoma cruzi; assay: Trypanocidal activity against Trypanosoma cruzi CL-Luc-Neon amastigotes infected in BSR cells assessed as inhibition of parasite growth at 20 times IC50 incubated for 20 days measured after 30 days of compound wash out by epifluorescence microscopy analysis; format: functional, organism-based; details: time 20.0 day; how it was run: as §2
[14] = tested on: Trypanosoma cruzi; assay: Antitrypanosomal activity against Trypanosoma cruzi trymastigotes assessed as blockage of trypomastigote infectivity at >50 uM incubated for 6 hrs followed by compound washout further infected in BSR cells for 18 hrs measured after 120 hrs post infection by inverted fluorescence microscope analysis; format: functional, organism-based; details: dose microM >50, time 6.0 hrs
How it was run: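 Trypomastigotes held 6 h in serial drug concentrations, washed 3x PBS, then infect BSR cells at 10:1 trypomastigote:cell for 18 h; at 120 h post-infection, amastigote replication inspected by inverted epifluorescence microscopy (30 images per treatment, DAPI-stained host nuclei) to find the concentration preventing productive infection.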

[15] = Genotoxicity in human TK6 cells assessed as decrease in cell proliferation at 40 uM incubated for 3 hrs by comet assay relative to control; format: cell-based; parameters: scale not given: the % may be the effect or the level left; details: tk6, 3 h
How it was run: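 TK-6 cells (6 x 10^5 in 1 mL RPMI 1640 with 10% FBS) treated 3 h, washed, cultured 48 h at 37 C, 5% CO2 with agitation, counted at 24 and 48 h; relative suspension growth = TSG treated/TSG control as percentage; three independent experiments.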

[16] = tested on: Trypanosoma cruzi; assay: Trypanocidal activity against Trypanosoma cruzi epimastigotes assessed as inhibition of parasite growth by alamar blue staining based fluorescence analysis; format: functional, organism-based; how it was run: as §1
[17] = tested on: Trypanosoma cruzi; assay: Trypanocidal activity against Trypanosoma cruzi amastigotes assessed as inhibition of parasite growth by alamar blue staining based fluorescence analysis; format: functional, organism-based
[18] = tested on: Trypanosoma cruzi; assay: Trypanocidal activity against Trypanosoma cruzi trypomastigotes assessed as inhibition of parasite growth by alamar blue staining based fluorescence analysis; format: functional, organism-based
[19] = tested on: Trypanosoma cruzi; assay: Synergistic trypanocidal activity against Trypanosoma cruzi epimastigotes assessed as combination index at IC50 in presence of benznidazole by alamar blue staining based fluorescence analysis; format: functional
How it was run: (§3)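 Benznidazole IC50 redetermined by Alamar Blue or fluorescence read-outs under each stage's standard seeding conditions in the presence of the partner drug at its IC50; combination index by isobologram method (Ci <1 synergy, =1 additive, >1 antagonism); triplicate per plate, repeated at least twice.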

[20] = tested on: Trypanosoma cruzi; assay: Synergistic trypanocidal activity against Trypanosoma cruzi amastigotes assessed as combination index at IC50 in presence of benznidazole by alamar blue staining based fluorescence analysis; format: functional; how it was run: as §3
[21] = tested on: Trypanosoma cruzi; assay: Synergistic trypanocidal activity against Trypanosoma cruzi trypomastigotes assessed as combination index at IC50 in presence of benznidazole by alamar blue staining based fluorescence analysis; format: functional; how it was run: as §3
[22] = tested on: Trypanosoma cruzi; assay: Trypanocidal activity against Trypanosoma cruzi epimastigotes assessed as fold decrease in benznidazole IC50 by alamar blue staining based fluorescence analysis relative to control; format: functional; parameters: scale not given: the % may be the effect or the level left; how it was run: as §3
[23] = tested on: Trypanosoma cruzi; assay: Trypanocidal activity against Trypanosoma cruzi trypomastigotes assessed as fold decrease in benznidazole IC50 by alamar blue staining based fluorescence analysis relative to control; format: functional; how it was run: as §3
[24] = tested on: Trypanosoma cruzi; assay: Antitrypanosomal activity against Trypanosoma cruzi trymastigotes assessed as blockage of trypomastigote infectivity at >100 uM incubated for 6 hrs followed by compound washout further infected in BSR cells for 18 hrs measured after 5 days post infection by inverted fluorescence microscope analysis; details: dose microM >100, time 6.0 hrs

Row | SMILES | IC50 [1] [µM] | IC50 [4] [µM] | IC50 [5] [µM] | IC50 [2] [µM] | selectivity ratio [3] | selectivity ratio [6] | selectivity ratio [7] | also measured
1 | O=C(CCn1cnc2ccccc21)C12CC3CC(CC(C3)C1)C2 | 24.8 |  |  | 67.6 | 3 |  |  | 
2 | COS(C)(=O)=O [METHANESULFONIC ACID METHYL ESTER] |  |  |  |  |  |  |  | Activity [10]: Toxic
3 | COc1cc(OC)cc(C(=O)CCn2cnc3ccccc32)c1 | 11.1 |  |  | 70.1 | 6 |  |  | 
4 | COc1ccc(C(=O)CCn2ccnc2[N+](=O)[O-])cc1 | 2.2 | 3.3 | 9.1 | 84.7 | 43 | 28 | 9 | Activity [11]: Active; Activity [12]: Active; Activity [13]: Active; Activity [14]: Active; Activity [15]: 45%; IC50 [16]: 1200 nM; IC50 [17]: 400 nM; IC50 [18]: 5.4 µM; CI [19]: 0.33; CI [20]: 0.81; CI [21]: 0.21; Activity [22]: 70%; fold change (FC) [23]: 4
5 | O=C(Cn1ccnc1[N+](=O)[O-])NCc1ccccc1 [BENZNIDAZOLE] |  | 0.5 | 22.4 | 267 | 67 | 504 | 12 | Activity [11]: Active; Activity [12]: Active; Activity [13]: Active; Activity [24]: inactive

The next lines start with results.

Row | IC50 [1] [µM] | IC50 [4] [µM] | IC50 [5] [µM] | SMILES | IC50 [2] [µM] | selectivity ratio [3] | selectivity ratio [6] | selectivity ratio [7] | also measured
6 | 21.6 | 12.2 | 23 | O=C(CCn1ccnc1)c1cccc([N+](=O)[O-])c1 | 177 | 8 | 15 | 8 | Activity [8]: inactive; Activity [9]: inactive
7 | 23.3 |  |  | O=C(CCn1ccnc1)c1ccc(Cl)c(F)c1 | 135 | 6 |  |  | 
8 | 7.4 | 6.1 | 16.6 | O=C(CCn1ccnc1)c1ccc(F)c2ccccc12 | 72.2 | 10 | 12 | 4 | Activity [8]: inactive; Activity [9]: inactive
9 | 12.9 | 9.1 |  | O=C(CCn1ccnc1)c1ccc([N+](=O)[O-])cc1 | 93.9 | 7 | 10 |  | 
10 | 21.4 |  |  | Cc1ccccc1C(=O)CCn1ccnc1 | 145 | 7 |  |  | 
